Bioassay records (PubChem BioAssay)
A selection: hits, their analogues and other compounds. The true share with any hit is near 1.8%.
LEDGF integ inh = blocks HIV-1 LEDGF/p75-dependent DNA integration; TR-FRET IN-LEDGF/p75 DNA integration, Eu/Cy5; inhibition, % at 3.7 µM; 0.64% of 370,000 active;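 active = inhibition above the screen-wide mean plus 3 SD, cut at about 13% in these data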;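 also: signal is the Cy5 over europium emission ratio at 671 and 618 nm; 0% = plate median of compound wells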
TDP2 inh = blocks human TDP2 phosphodiesterase activity | inhibition, % at 12.8 µM | O95551 | 0.34% of 370,000 active | recombinant TDP2, T5PNP hydrolysis, p-nitrophenol absorbance 415 nm;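 active = inhibition above the mean of all tested compounds plus 3 SD, set per campaign, cut at about 25% in these data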;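 also: 0% = DMSO with enzyme and 100% = buffer with substrate but no TDP2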
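Incubation: 2 h at 37 °C; Test system: recombinant human TDP2; Quantity: enzyme 120 nM; Read-out basis: percent inhibition; Medium: 50 mM Tris-HCl pH 7.5 with Mg2+, KCl, DTT, BSA; Repeats: single replicate; Compound: 12.8 µM single point, 1% DMSO; Signal: epi absorbance; Reagent: 5 mM T5PNP chromogenic substrate; Benchmarks: no-enzyme high, DMSO-plus-enzyme low.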
UHRF1 MBD2 ctr = UHRF1 methyl-DNA binding inhibition. Q96T88. UHRF1 binding to methylated oligo, TR-FRET. inhibition, % at 4.4 µM. 0.75% of 370,000 active. AID 687016; in the data active = inhibition above about 21%;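 also: UHRF1 SRA domain binding a hemimethylated CpG hairpin DNA probe; 0% = median of test compound wells and 100% = reference inhibitor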
MBD2 DNA inh = MBD2-methylated oligo binding inhibition | TR-FRET, MBD2 binding to methylated oligonucleotide | Q9UBB5 | inhibition, % at 4.4 µM | 0.31% of 370,000 active; in the data active = inhibition above about 13%
Target sequence (Q9UBB5 whole entry, looked up): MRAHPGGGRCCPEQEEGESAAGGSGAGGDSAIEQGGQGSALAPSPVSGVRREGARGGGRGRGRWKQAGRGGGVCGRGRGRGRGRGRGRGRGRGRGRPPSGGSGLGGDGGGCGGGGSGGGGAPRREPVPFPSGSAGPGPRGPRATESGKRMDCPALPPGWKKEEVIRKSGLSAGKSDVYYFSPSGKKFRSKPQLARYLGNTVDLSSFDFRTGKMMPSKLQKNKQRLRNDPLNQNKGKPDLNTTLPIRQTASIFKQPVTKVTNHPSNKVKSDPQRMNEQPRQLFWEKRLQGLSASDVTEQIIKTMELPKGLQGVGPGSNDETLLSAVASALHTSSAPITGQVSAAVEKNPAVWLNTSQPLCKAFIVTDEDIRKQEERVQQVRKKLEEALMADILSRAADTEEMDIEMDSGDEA
Casp6 inh = caspase-6 (human) enzyme inhibition; P55212; purified caspase-6, Z-VEID-R110 cleavage fluorescence; inhibition, % at 12.5 µM; 0.53% of 350,000 active;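 active = mean inhibition across replicates at least about 35%, with every replicate also reaching that limit, limit read from the data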;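 also: 0% = median of neutral control wells and 100% = no fluorescence left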
Target sequence (P55212 24-179 limits assumed): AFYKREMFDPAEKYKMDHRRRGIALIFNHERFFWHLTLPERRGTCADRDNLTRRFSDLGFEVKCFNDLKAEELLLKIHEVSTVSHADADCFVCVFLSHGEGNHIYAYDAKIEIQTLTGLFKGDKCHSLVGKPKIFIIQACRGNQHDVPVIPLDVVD
Target sequence (P55212 194-293 limits assumed): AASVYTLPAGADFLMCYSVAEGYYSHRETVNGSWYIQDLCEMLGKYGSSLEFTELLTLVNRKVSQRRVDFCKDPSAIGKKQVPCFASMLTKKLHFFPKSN
NSD2 HMT inh = inhibitors of human histone methyltransferase NSD2; O96028; NSD2 peptide methylation, AlphaScreen, 120 min; inhibition, % at 12.5 µM; 0.54% of 310,000 active; in the data active = inhibition above about 50%
AlphaScreen art = AlphaScreen assay artifact in NSD2 counter-screen; AID 1053174; AlphaScreen artifact counterscreen, preloaded methylated H4 peptide; shares compounds with NSD2 HMT inh; AC35, µM (highest dose often 10 µM), inactives show top-dose activity change, negative = signal loss; 9.4% of 1,500 active; call rule not given here
* = called active by the depositor; · = not tested or not shown; + = active, no number.

SMILES | LEDGF integ inh | TDP2 inh | UHRF1 MBD2 ctr | MBD2 DNA inh | Casp6 inh | NSD2 HMT inh | AlphaScreen art
Cc1ccc(-n2nc3c(=O)n(CC(=O)NCc4ccccc4)nc(C)c3c2C)cc1 | 2 | -4 | 2 | 1 | 0 | 80* | -1%
CNCCC1Sc2ccccc2Oc2ccccc21 (stereo not drawn) | -5 | -9 | -1 | -5 | -6 | 100* | 3%
CC(=O)c1ccc(N(CC(=O)NCCc2ccccc2)C(=O)c2csnn2)cc1 | 4 | -1 | 2 | 0 | 0 | 70* | -1%
O=C(NCCC(=O)N1CCc2ccccc21)c1ccco1 | -2 | -16 | 3 | -4 | 1 | 68* | -2%
Cc1cccc(C)c1OCC(=O)N/N=C/c1cc2c(cc1[N+](=O)[O-])OCO2 | -1 | 0 | 0 | 5 | -2 | 3 | ·
COc1ccc(CNC(=O)CCCN2C(=O)NC3(CCCC3)C2=O)cc1 | -4 | 11 | 0 | 1 | -3 | 58* | -5%
CCOc1ccccc1OCC(=O)Nc1cc(S(=O)(=O)N2CCCCC2)ccc1N1CCN(CC)CC1 | 1 | -4 | -2 | 2 | 3 | 5 | ·
CC(C)NC(=O)Nc1ccc2c(c1)C(=O)N(C)[C@H]1CC[C@@H](CC(=O)NCC3CCCCC3)O[C@H]1CO2 | · | · | · | · | 3 | · | ·
COCC#Cc1cnc2c(c1)C(=O)N([C@@H](C)CO)C[C@@H](C)[C@@H](CN(C)C(=O)c1ccc3c(c1)OCO3)O2 | · | · | · | · | -3 | · | ·
CCCCCCNc1c([N+](=O)[O-])cc(C)cc1[N+](=O)[O-] | 0 | -15 | -2 | -5 | · | 53* | 9.9µM*
CCOc1ccc(NC(=O)CSc2nc3ccccc3c(=O)n2CCCC(=O)N2CCCC2)cc1 | 2 | -4 | 0 | 3 | · | 118* | 3%
CN(C(=S)NC(=O)C1(C)CC1(Cl)Cl)c1ccccc1 (stereo not drawn) | 1 | 0 | 2 | 4 | · | 59* | -1%
CC1CN(C(=O)COC(=O)/C=C/c2ccccc2)CC(C)O1 (stereo not drawn) | -2 | 8 | -2 | 4 | -2 | 61* | -4%
C/C=C/c1ccccc1[C@H]1[C@@H](CO)N(C(=O)Nc2ccccc2)[C@H]1C#N | · | · | · | · | 2 | · | ·
Cc1cc(F)c(F)c(C(=O)N2C(C)CCCC2C)c1Cl (stereo not drawn) | 2 | -3 | -1 | -2 | -3 | 58* | 2%
CC12CC3(C)CC(C)(C1)CC(C(=O)NC1=NCCS1)(C2)C3 | 3 | -8 | -2 | 2 | · | 121* | -4%
c1ccc(Cc2ccc(OCCN3CCOCC3)cc2)cc1 | -3 | 0 | 2 | 3 | -2 | 3 | ·
O=C(C[C@@H]1CC[C@@H]2[C@H](COC[C@H](O)CN2C(=O)c2ccc(F)cc2)O1)NCc1cccc(F)c1 | · | · | · | · | -1 | · | ·
Cc1cc(C)cc(C(=O)N/N=C/c2ccoc2)c1 | 3 | 8 | 4 | -4 | 6 | -2 | ·
C[C@@H]1CN([C@@H](C)CO)C(=O)c2cc(NC(=O)NC3CCCCC3)ccc2O[C@@H](C)CCCCO[C@@H]1CN(C)C(=O)CCCN(C)C | · | · | · | · | 0 | · | ·
CCC(=O)Nc1nc2ccccc2n1CCN1CCOCC1 | -5 | -7 | 3 | -1 | · | -4 | ·
CCCCCC1(C(=O)OCC)CC(CSC(=N)N)OC1=O (stereo not drawn) | -2 | -4 | -2 | 1 | -5 | 3 | ·
O=C(CN1CCN(c2ccc(F)cc2)CC1)Nc1ccc(F)c(F)c1 | 3 | -10 | 18 | 4 | · | 0 | ·
O=C(Nc1ccccn1)c1ccc2c(=O)n3c(nc2c1)CCCCC3 | 9 | 2 | 21* | 10 | 10 | 61* | -1%
CC(C)Cn1c(N)c(C(=O)COC(=O)c2ccc([N+](=O)[O-])o2)c(=O)n(C)c1=O | -4 | -8 | -3 | 4 | 6 | 99* | -4%
SMILES | LEDGF integ inh | TDP2 inh | UHRF1 MBD2 ctr | MBD2 DNA inh | Casp6 inh | NSD2 HMT inh | AlphaScreen art
Cc1cccc(C)c1NC(=O)C1(NC(=O)C2CCC(=O)N2)CCCCC1 (stereo not drawn) | -3 | 6 | 9 | 2 | · | -3 | ·
COCCN(C(=O)CCC(=O)Nc1cc(C)on1)C(C(=O)NC(C)(C)C)c1ccccc1Cl (stereo not drawn) | 1 | 1 | 1 | 0 | -1 | 140* | -6%
O=S(=O)(Nc1cccc2ccccc12)c1cccs1 | 1 | -3 | 14 | 0 | -3 | · | ·
O=C(Nc1ccccc1)N1CC(=O)N2[C@@H](CO)[C@H](c3ccc(C#Cc4cccnc4)cc3)[C@@H]2C1 | · | · | · | · | 2 | · | ·
CC(=O)N(c1ccccc1)c1nc(/C=C/C(=O)O)cs1 | 3 | -6 | 3 | -1 | 3 | -3 | ·
COC(=O)N/N=C1/C/C(=N\NC(=O)OC)c2ccccc21 | 32* | 50* | -8 | -10 | 91* | 97* | -5%
CCOc1ccccc1NC(=O)C1CCCN1C(=O)c1cccs1 (stereo not drawn) | 6 | -17 | 4 | -5 | -3 | 108* | -6%
C[C@H]1CN([C@@H](C)CO)C(=O)c2cccc(NC(=O)Nc3ccc(C(F)(F)F)cc3)c2O[C@@H]1CN(C)Cc1ccc(C(=O)Nc2ccccc2N)cc1 | · | · | · | · | 1 | · | ·
CC(C)NC(=O)C(Cc1ccccc1)N1C(=O)c2ccccc2C1=O (stereo not drawn) | 2 | -23 | 4 | 1 | · | 0 | ·
COc1ccccc1NC(=O)c1ccc(-n2cccn2)nc1 | 2 | 3 | 17 | 8 | · | 118* | 2%
CN1C2CCC1/C(=C\c1ccc(F)cc1)C(=O)/C2=C/c1ccc(F)cc1 | 2 | 6 | -2 | -5 | · | 8 | ·
O=C1C=CC(=O)N1c1ccccc1N1C(=O)C=CC1=O | 8 | 7 | 0 | 3 | -2 | 6 | ·
O=C(CN(C(=O)c1csnn1)c1cccc2ccccc12)NCc1ccccc1 | -1 | 1 | -2 | -4 | -1 | 96* | 1%
CC(=O)Nc1cccc(-c2nc3ccccc3o2)c1 | 5 | 12 | -5 | -4 | 1 | -1 | ·
Cn1c(SCn2nnc3ccccc3c2=O)nc2ccccc2c1=O | · | · | · | · | · | 0 | ·
C[C@@H]1CN([C@@H](C)CO)C(=O)c2cc(N(C)C)ccc2O[C@H]1CN(C)Cc1ccncc1 | · | · | · | · | 2 | · | ·
CC(C)NC(=O)Nc1cccc2c1O[C@@H](CN(C)Cc1ccc(Cl)c(Cl)c1)[C@@H](C)CN([C@@H](C)CO)C2=O | · | · | · | · | 6 | · | ·
CC(=O)c1c(C)[nH]c(C(=O)CSc2nnc(-c3cccs3)n2Cc2ccccc2)c1C | 2 | 7 | 12 | 1 | · | -1 | ·
CCN(CC)CCNC(=O)/C(=C\c1cccn1C)NC(=O)c1cccs1 | 2 | 1 | -3 | -4 | -6 | 55* | -4%
C[C@@H](NC(=O)C[C@H]1C[C@H]2c3cc(NC(=O)C4CCOCC4)ccc3O[C@H]2[C@H](CO)O1)c1ccccc1 | · | · | · | · | 1 | · | ·
